Values after ≈ are worked out from the molar mass of the structure shown. A value given as a limit tells only on which side of the number the result lay.

The subject of one assay is Clostridium perfringens. Kind of assay: In vitro antibacterial activity against Clostridium perfringens CP 3-1. The assay is classed as functional.
The test system of another assay is Clostridioides difficile. Briefly: In vitro antibacterial activity was tested for Clostridium diff CD1-1. The assay is classed as functional.
The next assay has as its system Bacteroides fragilis. Briefly: In vitro antibacterial activity against Bacteroides fragilis BFA. The assay is classed as functional. Summed up:
(§1)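 Microtitration (microdilution) MIC determination in μg/mL against a panel of Gram-positive, Gram-negative and anaerobic organisms. Values come from duplicate or triplicate experiments and are stated accurate to ±50%.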

The next assay deals with Cutibacterium acnes. Kind of assay: In vitro antibacterial activity was tested for Propion acnes PA5-1. Type of assay: functional. Summed up:
as §1

Assay [1] has as its system Peptoniphilus asaccharolyticus. Kind of assay: In vitro antibacterial activity was tested for Pepto asac PA 3-1. Type of assay: functional. Summed up:
as §1

For the next assay, the system named is Enterococcus faecalis. Kind of assay: In vitro antibacterial activity was tested for Streptococcus faecalis MGH-2. The assay is classed as functional. The method in brief:
as §1

The subject of another assay is Streptococcus pyogenes. Briefly: In vitro antibacterial activity was tested for Streptococcus pyogenes C203. Type of assay: functional. The method in brief: as §1
The subject of assay [2] is Staphylococcus aureus. Briefly: In vitro antibacterial activity was tested for Staphylococcus aureus UC-76. The assay is classed as functional. The method in brief: as §1
Assay [3] concerns Escherichia coli. Briefly: In vitro antibacterial activity was tested for Escherichia coli Vogel. The assay is classed as functional. Summed up: as §1
Another assay deals with Klebsiella pneumoniae. Kind of assay: In vitro antibacterial activity was tested for Klebsiella pneumoniae MGH-2. Type of assay: functional. Summed up: as §1
The next assay deals with Streptococcus pneumoniae. Briefly: In vitro antibacterial activity was tested for Streptococcus pneumoniae SV-1. Type of assay: functional. The method in brief: as §1
The subject of another assay is Enterobacter cloacae. Briefly: In vitro antibacterial activity was tested for Enterobacter cloacae HA2646. Type of assay: functional.
For assay [4], the system named is Escherichia coli. Kind of assay: In vitro antibacterial activity was tested for Escherichia coli H560. The assay is classed as functional. The method in brief:
as §1

Another assay has as its system Pseudomonas aeruginosa. Briefly: In vitro antibacterial activity was tested for Pseudomonas aeruginosa UI-18. The assay is classed as functional. Summed up: as §1
For the next assay, the system named is Providencia rettgeri. Briefly: In vitro antibacterial activity was tested for Providencia rettgeri H1771. Type of assay: functional. Summed up: as §1
The subject of a further assay is V79. Kind of assay: Clonogenic cytotoxicity against Chinese hamster V-79 cells. Type of assay: functional, cell-based. Conditions: Cricetulus griseus.
The test system of assay [5] is Staphylococcus aureus. Kind of assay: In vitro antibacterial activity was tested for Staphylococcus aureus H228. Type of assay: functional. Summed up: as §1

Consider `NC1CCCN(c2c(F)cc3c(=O)c(C(=O)O)cn(C4CC4)c3c2Cl)C1` (stereo not given), for which the minimal inhibitory concentration (MIC) (in general, the smallest concentration in the dilution series that meets the test's criterion for growth inhibition) came out at 0.1 µg/mL (≈ 0.263 µM) against Clostridium perfringens; 0.4 µg/mL (≈ 1.05 µM) against Clostridioides difficile; 0.2 µg/mL (≈ 0.527 µM) in the assay on Bacteroides fragilis; 0.2 µg/mL (≈ 0.527 µM) against Cutibacterium acnes; 0.4 µg/mL (≈ 1.05 µM) in assay [1].
For `CCOc1c(N2CCCC(CN)C2)c(F)cc2c(=O)c(C(=O)O)cn(C3CC3)c12` (stereo not given), the MIC in the assay on Clostridium perfringens was 0.4 µg/mL (≈ 0.991 µM); against Enterococcus faecalis, 0.05 µg/mL (≈ 0.124 µM); with Clostridioides difficile, 3.1 µg/mL (≈ 7.68 µM); against Streptococcus pyogenes, 0.025 µg/mL (≈ 0.062 µM); against Staphylococcus aureus [2], 0.013 µg/mL (≈ 0.0322 µM); against Escherichia coli [3], 0.2 µg/mL (≈ 0.496 µM). Moreover, the MIC with Klebsiella pneumoniae is 0.8 µg/mL (≈ 1.98 µM); in the assay on Streptococcus pneumoniae it was 0.025 µg/mL (≈ 0.062 µM); with Enterobacter cloacae, 0.4 µg/mL (≈ 0.991 µM); with Escherichia coli [4], 0.1 µg/mL (≈ 0.248 µM); with Pseudomonas aeruginosa it was over 3.1 µg/mL; against Bacteroides fragilis it was 3.1 µg/mL (≈ 7.68 µM). Moreover, the MIC was over 3.1 µg/mL in the assay on Providencia rettgeri, 0.05 µg/mL (≈ 0.124 µM) against Staphylococcus aureus [5], 3.1 µg/mL (≈ 7.68 µM) in the assay with Cutibacterium acnes and 0.4 µg/mL (≈ 0.991 µM) in [1]. Also, the half-inhibitory concentration (IC50) (commonly the concentration at which inhibition is half-maximal) with V79 came out at 63 µg/mL (≈ 156 µM).
For `CCOc1c(N2CCNC(C)C2)c(F)cc2c(=O)c(C(=O)O)cn(C3CC3)c12` (stereo not given), the minimal inhibitory concentration (MIC) against Clostridium perfringens came out at 0.8 µg/mL (≈ 2.05 µM); against Enterococcus faecalis, 0.2 µg/mL (≈ 0.514 µM); with Clostridioides difficile it was 6.3 µg/mL (≈ 16.2 µM); with Streptococcus pyogenes, 0.2 µg/mL (≈ 0.514 µM); against Staphylococcus aureus [2], 0.05 µg/mL (≈ 0.128 µM); against Escherichia coli [3] it was 0.1 µg/mL (≈ 0.257 µM). The minimal inhibitory concentration (MIC) against Klebsiella pneumoniae is 0.2 µg/mL (≈ 0.514 µM); against Streptococcus pneumoniae it was 0.05 µg/mL (≈ 0.128 µM); against Enterobacter cloacae, 0.1 µg/mL (≈ 0.257 µM); in the assay on Escherichia coli [4], 0.05 µg/mL (≈ 0.128 µM); with Pseudomonas aeruginosa, 3.1 µg/mL (≈ 7.96 µM); in the assay with Bacteroides fragilis it was 3.1 µg/mL (≈ 7.96 µM). The minimal inhibitory concentration (MIC) was determined as 0.4 µg/mL (≈ 1.03 µM) with Providencia rettgeri, 0.2 µg/mL (≈ 0.514 µM) with Staphylococcus aureus [5], 3.1 µg/mL (≈ 7.96 µM) against Cutibacterium acnes and 1.6 µg/mL (≈ 4.11 µM) in [1].
Turning to `COc1c(N2CC[C@H](N)C2)c(F)c(N)c2c(=O)c(C(=O)O)cn(C3CC3)c12`, the MIC amounted to 0.8 µg/mL (≈ 2.13 µM) in the assay on Clostridium perfringens; 0.1 µg/mL (≈ 0.266 µM) with Enterococcus faecalis; 3.1 µg/mL (≈ 8.24 µM) against Clostridioides difficile; 0.05 µg/mL (≈ 0.133 µM) in the assay on Streptococcus pyogenes; 0.013 µg/mL (≈ 0.0345 µM) in the assay with Staphylococcus aureus [2]; 0.05 µg/mL (≈ 0.133 µM) in the assay on Escherichia coli [3]. The MIC in the assay with Klebsiella pneumoniae came out at 0.1 µg/mL (≈ 0.266 µM); against Streptococcus pneumoniae, 0.025 µg/mL (≈ 0.0664 µM); in the assay with Enterobacter cloacae, 0.05 µg/mL (≈ 0.133 µM); in the assay with Escherichia coli [4], 0.05 µg/mL (≈ 0.133 µM); in the assay on Pseudomonas aeruginosa it was 0.8 µg/mL (≈ 2.13 µM); with Bacteroides fragilis, 1.6 µg/mL (≈ 4.25 µM). In addition, the MIC in the assay with Providencia rettgeri was 0.2 µg/mL (≈ 0.531 µM); in the assay with Staphylococcus aureus [5], 0.025 µg/mL (≈ 0.0664 µM); against Cutibacterium acnes, 1.6 µg/mL (≈ 4.25 µM); in [1] it was 1.6 µg/mL (≈ 4.25 µM).
Consider `CCOc1c(N2CCCC(N)C2)c(F)cc2c(=O)c(C(=O)O)cn(C3CC3)c12` (stereo not given), for which the minimum inhibitory concentration (MIC) was 0.2 µg/mL (≈ 0.514 µM) against Enterococcus faecalis; 0.2 µg/mL (≈ 0.514 µM) in the assay with Streptococcus pyogenes; 0.025 µg/mL (≈ 0.0642 µM) against Staphylococcus aureus [2]; 0.2 µg/mL (≈ 0.514 µM) with Escherichia coli [3]; 0.4 µg/mL (≈ 1.03 µM) in the assay with Klebsiella pneumoniae; 0.2 µg/mL (≈ 0.514 µM) in the assay on Streptococcus pneumoniae. Besides, the MIC against Enterobacter cloacae came to 0.4 µg/mL (≈ 1.03 µM); in the assay with Escherichia coli [4], 0.2 µg/mL (≈ 0.514 µM); in the assay on Pseudomonas aeruginosa, 3.1 µg/mL (≈ 7.96 µM); in the assay with Providencia rettgeri, 0.8 µg/mL (≈ 2.05 µM); with Staphylococcus aureus [5], 0.1 µg/mL (≈ 0.257 µM). In the assay on V79, the half-inhibitory concentration (IC50) was determined as 210 µg/mL (≈ 539 µM).
`COc1c(N2CCNCC2)c(F)cc2c(=O)c(C(=O)O)cn(C3CC3)c12`: the minimum inhibitory concentration (MIC) in the assay on Clostridium perfringens came out at 0.4 µg/mL (≈ 1.11 µM); in the assay on Enterococcus faecalis it was 0.2 µg/mL (≈ 0.553 µM); in the assay with Clostridioides difficile it was 1.6 µg/mL (≈ 4.43 µM); in the assay on Streptococcus pyogenes, 0.1 µg/mL (≈ 0.277 µM); against Staphylococcus aureus [2], 0.05 µg/mL (≈ 0.138 µM); with Escherichia coli [3], 0.05 µg/mL (≈ 0.138 µM). The MIC in the assay with Klebsiella pneumoniae was 0.1 µg/mL (≈ 0.277 µM); in the assay with Streptococcus pneumoniae, 0.1 µg/mL (≈ 0.277 µM); in the assay on Enterobacter cloacae, 0.025 µg/mL (≈ 0.0692 µM); with Escherichia coli [4], 0.025 µg/mL (≈ 0.0692 µM); against Pseudomonas aeruginosa, 0.8 µg/mL (≈ 2.21 µM); against Bacteroides fragilis it was 0.8 µg/mL (≈ 2.21 µM). Besides, the minimum inhibitory concentration (MIC) against Providencia rettgeri was 0.1 µg/mL (≈ 0.277 µM); against Staphylococcus aureus [5], 0.2 µg/mL (≈ 0.553 µM); against Cutibacterium acnes, 0.4 µg/mL (≈ 1.11 µM); in assay [1] it was 3.1 µg/mL (≈ 8.58 µM).
For the compound `CCOc1c(N2CCC(C)(CN)C2)c(F)c(N)c2c(=O)c(C(=O)O)cn(C3CC3)c12` (stereo not given), the minimum inhibitory concentration (MIC) against Clostridium perfringens came out at 0.4 µg/mL (≈ 0.956 µM); in the assay with Enterococcus faecalis, 0.1 µg/mL (≈ 0.239 µM); with Clostridioides difficile, 6.3 µg/mL (≈ 15.1 µM); against Streptococcus pyogenes, 0.1 µg/mL (≈ 0.239 µM); in the assay with Staphylococcus aureus [2], 0.025 µg/mL (≈ 0.0597 µM); against Escherichia coli [3], 0.2 µg/mL (≈ 0.478 µM). Also, the minimal inhibitory concentration (MIC) worked out at 0.8 µg/mL (≈ 1.91 µM) in the assay with Klebsiella pneumoniae; 0.05 µg/mL (≈ 0.119 µM) in the assay with Streptococcus pneumoniae; 0.4 µg/mL (≈ 0.956 µM) in the assay on Enterobacter cloacae; 0.1 µg/mL (≈ 0.239 µM) with Escherichia coli [4]; 3.1 µg/mL (≈ 7.41 µM) in the assay on Pseudomonas aeruginosa; 3.1 µg/mL (≈ 7.41 µM) with Bacteroides fragilis. The MIC in the assay with Providencia rettgeri was 1.6 µg/mL (≈ 3.82 µM); against Staphylococcus aureus [5] it was 0.1 µg/mL (≈ 0.239 µM); in the assay on Cutibacterium acnes, 3.1 µg/mL (≈ 7.41 µM); in assay [1] it was 0.8 µg/mL (≈ 1.91 µM).
On to `COc1c(N2CC[C@H](N)C2)c(F)cc2c(=O)c(C(=O)O)cn(C3CC3)c12`, for which the minimal inhibitory concentration (MIC) turned out to be 0.2 µg/mL (≈ 0.553 µM) against Clostridium perfringens; 0.05 µg/mL (≈ 0.138 µM) with Enterococcus faecalis; 0.2 µg/mL (≈ 0.553 µM) in the assay on Clostridioides difficile; 0.025 µg/mL (≈ 0.0692 µM) against Streptococcus pyogenes; 0.013 µg/mL (≈ 0.036 µM) against Staphylococcus aureus [2]; 0.025 µg/mL (≈ 0.0692 µM) against Escherichia coli [3]. Further, the MIC against Klebsiella pneumoniae came out at 0.05 µg/mL (≈ 0.138 µM); in the assay on Streptococcus pneumoniae, 0.025 µg/mL (≈ 0.0692 µM); against Enterobacter cloacae it was 0.025 µg/mL (≈ 0.0692 µM); with Escherichia coli [4], 0.025 µg/mL (≈ 0.0692 µM); in the assay with Pseudomonas aeruginosa, 0.4 µg/mL (≈ 1.11 µM); in the assay with Bacteroides fragilis it was 0.2 µg/mL (≈ 0.553 µM). Besides, the minimum inhibitory concentration (MIC) in the assay on Providencia rettgeri was found to be 0.1 µg/mL (≈ 0.277 µM); in the assay with Staphylococcus aureus [5], 0.05 µg/mL (≈ 0.138 µM); in the assay on Cutibacterium acnes, 0.4 µg/mL (≈ 1.11 µM); in assay [1], 0.8 µg/mL (≈ 2.21 µM). The half-maximal inhibitory concentration (IC50) with V79 is 32 µg/mL (≈ 88.6 µM).

The record behind these values is ChEMBL document CHEMBL1128719, “The synthesis, structure-activity, and structure-side effect relationships of a series of 8-alkoxy- and 5-amino-8-alkoxyquinolone antibacterial agents” (J Med Chem, 1995).
